{"source": "ChEMBL document CHEMBL1124260", "about": "“Synthesis and antitumor activity of quaternary ellipticine glycosides, a series of novel and highly active antitumor agents” (1988)", "key": {"Mus musculus [1]": {"test_system": "Mus musculus", "experiment": "Antitumor activity against ip implanted P388 leukemia in mouse after ip administration of 80 mg/kg for 5 days expressed as increase in mean life span", "type": "functional", "conditions": "120 h, route intraperitoneal", "method_in_brief": "(§1)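 Saline-dissolved drug was given ip daily for 5 consecutive days, beginning 24 h post-transplant. ILS % was calculated from treated vs control mean survival time over an 80-day observation period.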"}, "Mus musculus [2]": {"test_system": "Mus musculus", "experiment": "Inhibition of sc implanted syngeneic colon 38 carcinoma by ip administration at 30 mg/kg on 1, 3, 5, 7, 9 days measured as inhibition ratio", "type": "functional", "conditions": "route intraperitoneal", "method_in_brief": "(§2)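 Tumor homogenate (70 mg) implanted into the axillary region of female BDF1 mice. Drug dissolved in 0.9% NaCl and diluted with saline just before use, then given ip on days 1, 3, 5, 7 and 9. Tumor length and width were measured by caliper on day 20 after inoculation and converted to estimated weight. Result reported as treated vs control tumor weight, T/C %.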"}, "Mus musculus [3]": {"test_system": "Mus musculus", "experiment": "Effect on ip implanted syngeneic B16 melanoma by ip administration for 9 days at 5 mg/kg was measured as increase in mean life span", "conditions": "216 h"}, "Mus musculus [4]": {"test_system": "Mus musculus", "experiment": "Antitumor activity against ip implanted P388 leukemia in mouse after ip administration of 40 mg/kg for 5 days expressed as increase in mean life span", "type": "functional", "conditions": "120 h, route intraperitoneal", "method_in_brief": "as §1"}, "Mus musculus [5]": {"test_system": "Mus musculus", "experiment": "Antitumor activity against ip implanted P388 leukemia in mouse after ip administration of 20 mg/kg for 5 days expressed as increase in mean life span", "type": "functional", "conditions": "120 h, route intraperitoneal", "method_in_brief": "as §1"}, "Mus musculus [6]": {"test_system": "Mus musculus", "experiment": "Number of survivors out of 6 ip implanted P388 leukemia in mouse after ip administration of 20 mg/kg after 80 days", "type": "functional", "conditions": "route intraperitoneal", "method_in_brief": "(§3)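 P388 leukemia, 10^6 ascitic cells implanted ip in female BDF1 mice. Drug in saline given ip for 5 consecutive days from 24 h after transplant. Groups of six per dose level. Survivors/total recorded at the 80-day end of observation; ILS % from treated/control mean survival time.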"}, "Mus musculus [7]": {"test_system": "Mus musculus", "experiment": "Antitumor activity against ip implanted P388 leukemia in mouse after ip administration of 1.25 mg/kg for 5 days expressed as increase in mean life span", "type": "functional", "conditions": "120 h, route intraperitoneal", "method_in_brief": "as §1"}, "Mus musculus [8]": {"test_system": "Mus musculus", "experiment": "Antitumor activity against ip implanted P388 leukemia in mouse after iv administration of 4 mg/kg for 5 days expressed as increase in mean life span", "conditions": "120 h"}, "Mus musculus [9]": {"test_system": "Mus musculus", "experiment": "Effect on ip implanted syngeneic B16 melanoma by ip administration of 30 mg/kg for 9 days measured as increase in mean life span", "conditions": "216 h"}, "Mus musculus [10]": {"test_system": "Mus musculus", "experiment": "Antitumor activity against ip implanted L1210 leukemia in mouse after ip administration of 10 mg/kg for 5 days expressed as increase in mean life span", "type": "functional", "conditions": "Mus musculus, L1210, ip, 120 h, route intraperitoneal", "method_in_brief": "(§4)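 Drug was dissolved in 0.9% NaCl, diluted just before use and given ip once daily for 5 consecutive days, starting 24 h after transplant. ILS % = mean survival time of treated vs control mice, observed for 80 days.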"}, "Mus musculus [11]": {"test_system": "Mus musculus", "experiment": "Antitumor activity against ip implanted P388 leukemia in mouse after ip administration of 10 mg/kg for 5 days expressed as increase in mean life span", "type": "functional", "conditions": "120 h, route intraperitoneal", "method_in_brief": "as §1"}, "Mus musculus [12]": {"test_system": "Mus musculus", "experiment": "Number of survivors out of 6 ip implanted L1210 leukemia mouse, tested after 80 days at 30 mg/kg", "type": "functional", "conditions": "route intraperitoneal, 30 mg/kg", "method_in_brief": "(§5)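 Female BDF1 mice implanted ip with ascitic fluid holding 10^5 L1210 cells. Saline-dissolved drug given ip daily on days 1-5, starting 24 h after implant. Six mice per dose group, followed 80 days. Survivors/total counted at day 80; ILS % from mean survival time vs controls.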"}, "Mus musculus [13]": {"test_system": "Mus musculus", "experiment": "Antitumor activity against ip implanted L1210 leukemia in mouse after ip administration of 30 mg/kg for 5 days expressed as increase in mean life span", "type": "functional", "conditions": "route intraperitoneal, 30 mg/kg", "method_in_brief": "as §4"}, "Mus musculus [14]": {"test_system": "Mus musculus", "experiment": "Number of survivors out of 6 ip implanted L1210 leukemia in mouse after ip administration of 40 mg/kg after 80 days", "type": "functional", "conditions": "route intraperitoneal", "method_in_brief": "as §5"}, "Mus musculus [15]": {"test_system": "Mus musculus", "experiment": "Number of survivors out of 6 ip implanted P388 leukemia in mouse after ip administration of 40 mg/kg after 80 days", "type": "functional", "conditions": "route intraperitoneal", "method_in_brief": "as §3"}, "Mus musculus [16]": {"test_system": "Mus musculus", "experiment": "Antitumor activity against ip implanted L1210 leukemia in mouse after iv administration of 2 mg/kg for 5 days expressed as increase in mean life span", "conditions": "120 h"}, "Mus musculus [17]": {"test_system": "Mus musculus", "experiment": "Antitumor activity against ip implanted L1210 leukemia in mouse after ip administration of 20 mg/kg for 5 days expressed as increase in mean life span", "type": "functional", "conditions": "120 h, route intraperitoneal", "method_in_brief": "as §4"}, "Mus musculus [18]": {"test_system": "Mus musculus", "experiment": "Number of survivors out of 6 ip implanted P388 leukemia in mouse after ip administration of 10 mg/kg after 80 days", "type": "functional", "conditions": "route intraperitoneal", "method_in_brief": "as §3"}, "Mus musculus [19]": {"test_system": "Mus musculus", "experiment": "Effect on ip implanted syngeneic B16 melanoma by ip administration for 9 days at 10 mg/kg was measured as increase in mean life span", "conditions": "216 h"}, "Mus musculus [20]": {"test_system": "Mus musculus", "experiment": "Antitumor activity against ip implanted L1210 leukemia in mouse after ip administration of 40 mg/kg for 5 days expressed as increase in mean life span", "type": "functional", "conditions": "120 h, route intraperitoneal", "method_in_brief": "as §4"}, "Mus musculus [21]": {"test_system": "Mus musculus", "experiment": "Inhibition of sc implanted syngeneic colon 38 carcinoma by ip administration at 40 mg/kg on 1, 3, 5, 7, 9 days measured as inhibition ratio", "type": "functional", "conditions": "route subcutaneous", "method_in_brief": "as §2"}, "Mus musculus [22]": {"test_system": "Mus musculus", "experiment": "Antitumor activity against ip implanted L1210 leukemia in mouse after ip administration of 1.25 mg/kg for 5 days expressed as increase in mean life span", "type": "functional", "conditions": "120 h, route intraperitoneal", "method_in_brief": "as §4"}, "Mus musculus [23]": {"test_system": "Mus musculus", "experiment": "Antitumor activity against ip implanted P388 leukemia in mouse after ip administration of 5 mg/kg for 5 days expressed as increase in mean life span", "type": "functional", "conditions": "120 h, route intraperitoneal", "method_in_brief": "as §1"}, "Mus musculus [24]": {"test_system": "Mus musculus", "experiment": "Number of survivors out of 6 ip implanted L1210 leukemia in mouse after ip administration of 80 mg/kg after 80 days", "type": "functional", "conditions": "route intraperitoneal", "method_in_brief": "as §5"}, "Mus musculus [25]": {"test_system": "Mus musculus", "experiment": "Inhibition of sc implanted syngeneic colon 38 carcinoma by ip administration at 80 mg/kg on 1, 3, 5, 7, 9 days measured as inhibition ratio", "type": "functional", "conditions": "route subcutaneous", "method_in_brief": "as §2"}, "Mus musculus [26]": {"test_system": "Mus musculus", "experiment": "Antitumor activity against ip implanted L1210 leukemia in mouse after ip administration of 5 mg/kg for 5 days expressed as increase in mean life span", "type": "functional", "conditions": "Mus musculus, L1210, ip, 120 h, route intraperitoneal", "method_in_brief": "as §4"}, "Mus musculus [27]": {"test_system": "Mus musculus", "experiment": "Number of survivors out of 6 ip implanted L1210 leukemia in mouse after ip administration of 20 mg/kg after 80 days", "type": "functional", "conditions": "route intraperitoneal", "method_in_brief": "as §5"}, "Mus musculus [28]": {"test_system": "Mus musculus", "experiment": "Inhibition of sc implanted syngeneic colon 38 carcinoma by ip administration at 60 mg/kg on 1, 3, 5, 7, 9 days measured as inhibition ratio", "type": "functional", "conditions": "route subcutaneous", "method_in_brief": "as §2"}, "Mus musculus [29]": {"test_system": "Mus musculus", "experiment": "Antitumor activity against ip implanted L1210 leukemia in mouse after iv administration of 4 mg/kg for 5 days expressed as increase in mean life span", "conditions": "120 h"}, "Mus musculus [30]": {"test_system": "Mus musculus", "experiment": "Number of survivors out of 6 ip implanted P388 leukemia in mouse after ip administration of 80 mg/kg after 80 days", "type": "functional", "conditions": "route intraperitoneal", "method_in_brief": "as §3"}, "Mus musculus [31]": {"test_system": "Mus musculus", "experiment": "Effect on ip implanted syngeneic B16 melanoma by ip administration of 20 mg/kg for 9 days measured as increase in mean life span", "conditions": "216 h"}, "Mus musculus [32]": {"test_system": "Mus musculus", "experiment": "Antitumor activity against ip implanted P388 leukemia in mouse after iv administration of 8 mg/kg for 5 days expressed as increase in mean life span", "conditions": "120 h"}}}
{"smiles": "Cc1c2cc[n+]([C@H]3O[C@@H](C)[C@@H](O)[C@@H](O)[C@@H]3O)cc2c(C)c2c1[nH]c1ccc(O)cc12.[Br-]", "note": "(stereo in doubt; 56)", "values": [{"measurement": "ILS at 80 mg/kg", "setting": "Mus musculus [1]", "value": "> 513", "unit": "%"}, {"measurement": "T/C", "setting": "Mus musculus [2]", "value": 52, "unit": "%"}, {"measurement": "ILS at 5 mg/kg", "setting": "Mus musculus [3]", "value": 50, "unit": "%"}, {"measurement": "ILS at 40 mg/kg", "setting": "Mus musculus [4]", "value": "> 789", "unit": "%"}, {"measurement": "ILS at 20 mg/kg", "setting": "Mus musculus [5]", "value": "> 677", "unit": "%"}, {"measurement": "Cures", "setting": "Mus musculus [6]", "value": 5}, {"measurement": "ILS at 1.25 mg/kg", "setting": "Mus musculus [7]", "value": 85, "unit": "%"}, {"measurement": "ILS at 4 mg/kg", "setting": "Mus musculus [8]", "value": 63, "unit": "%"}, {"measurement": "ILS at 30 mg/kg", "setting": "Mus musculus [9]", "value": 58, "unit": "%"}, {"measurement": "ILS at 10 mg/kg", "setting": "Mus musculus [10]", "value": 107, "unit": "%"}, {"measurement": "ILS at 10 mg/kg", "setting": "Mus musculus [11]", "value": "> 341", "unit": "%"}, {"measurement": "Cures", "setting": "Mus musculus [12]", "value": 4}, {"measurement": "ILS", "setting": "Mus musculus [13]", "value": ">693", "unit": "%"}, {"measurement": "Cures", "setting": "Mus musculus [14]", "value": 4}, {"measurement": "Cures", "setting": "Mus musculus [15]", "value": 6}, {"measurement": "ILS at 2 mg/kg", "setting": "Mus musculus [16]", "value": 9, "unit": "%"}, {"measurement": "ILS at 20 mg/kg", "setting": "Mus musculus [17]", "value": "> 248", "unit": "%"}, {"measurement": "Cures", "setting": "Mus musculus [18]", "value": 2}, {"measurement": "ILS at 10 mg/kg", "setting": "Mus musculus [19]", "value": 62, "unit": "%"}, {"measurement": "ILS at 40 mg/kg", "setting": "Mus musculus [20]", "value": "> 712", "unit": "%"}, {"measurement": "T/C", "setting": "Mus musculus [21]", "value": 19, "unit": "%"}, {"measurement": "ILS at 1.25 mg/kg", "setting": "Mus musculus [22]", "value": 56, "unit": "%"}, {"measurement": "ILS at 5 mg/kg", "setting": "Mus musculus [23]", "value": 109, "unit": "%"}, {"measurement": "Cures", "setting": "Mus musculus [24]", "value": 6}, {"measurement": "T/C", "setting": "Mus musculus [25]", "value": 2, "unit": "%"}, {"measurement": "ILS at 5 mg/kg", "setting": "Mus musculus [26]", "value": 67, "unit": "%"}, {"measurement": "Cures", "setting": "Mus musculus [27]", "value": 1}, {"measurement": "T/C", "setting": "Mus musculus [28]", "value": 3, "unit": "%"}, {"measurement": "ILS at 4 mg/kg", "setting": "Mus musculus [29]", "value": 38, "unit": "%"}, {"measurement": "Cures", "setting": "Mus musculus [30]", "value": 4}, {"measurement": "ILS at 20 mg/kg", "setting": "Mus musculus [31]", "value": 81, "unit": "%"}, {"measurement": "ILS at 8 mg/kg", "setting": "Mus musculus [32]", "value": 76, "unit": "%"}]}
